{"data": "Measured values collected from several papers", "observed": "enzyme activity", "mode": "inhibitor", "PDGFRA": "Platelet-derived growth factor receptor alpha (PDGFRA, Homo sapiens, UniProt P16234)", "PDGFRA V561D": "Platelet-derived growth factor receptor alpha (PDGFRA, Homo sapiens, UniProt P16234, V561D)"}
{"SMILES": "CNC(=O)c1cc(Oc2ccc(NC(=O)Nc3ccc(Cl)c(C(F)(F)F)c3)cc2)ccn1", "target": "PDGFRA", "conditions": "0.3 µM", "inhibition [%]": 35}
{"SMILES": "CNCc1ccc(-c2cc(-c3nc(-c4ccc(S(=O)(=O)C(C)C)cc4)cnc3N)on2)cc1", "target": "PDGFRA", "conditions": "2 µM", "inhibition [%]": 9}
{"SMILES": "CS(=O)(=O)Nc1cccc(-c2csc(NC(=O)CSc3nc4nccnc4c(=O)n3CCc3ccccc3)n2)c1", "target": "PDGFRA", "conditions": "10 µM", "inhibition [%]": 5}
{"SMILES": "COc1cc2ncnc(Nc3ccc(Oc4ccccc4)c(C)c3C)c2cc1OC", "target": "PDGFRA V561D", "conditions": "1 µM", "inhibition [%]": 7}
{"SMILES": "CN1CC(Oc2cnc(C#N)cc2-c2ccn3nc(NC(=O)C4CC4)cc3c2)C1", "target": "PDGFRA", "conditions": "1 µM", "inhibition [%]": 4}
{"SMILES": "COc1cc(-c2cc(-c3ccc(N4CCNCC4)cc3)cnc2N)cc(OC)c1OC", "target": "Platelet-derived growth factor receptor alpha (PDGFRA, Homo sapiens, UniProt P16234, D842V)", "conditions": "0.1 µM", "inhibition [%]": 54}
{"SMILES": "COc1cc2ncnc(Nc3ccc(Oc4ccccc4)cc3C)c2cc1OC", "target": "PDGFRA V561D", "conditions": "1 µM", "inhibition [%]": 20}
{"SMILES": "CNC(=O)c1cc2c(Oc3ccc(NC(=O)C4(C(=O)Nc5ccc(F)cc5)CC4)cc3)ccnc2cc1OC", "target": "PDGFRA", "test": "radiometric", "conditions": "1 µM", "inhibition [%]": 71}
{"SMILES": "CC/C(=N\\NC(=O)NCc1cccc(O)c1)c1ccc(O)c(C)c1O", "target": "PDGFRA", "conditions": "0.1 µM", "inhibition [%]": 6.7}
